ChEMBL document CHEMBL4251706, “Elimination of HIV-1 Latently Infected Cells by Gnidimacrin and a Selective HDAC Inhibitor” (ACS Med Chem Lett, 2018)
pEC50: −log10 of the molar value. The source made the active and inactive calls. The calls are words filed in the database; no cut-off is given here.

Columns and labels:
PBMC [1] = assay: Induction of IFNgamma1 production in human PBMC at 2000 pM after 2 days in presence of 0.3 uM HDAC inhibitor SAHA by ELISA (reference value: 25 pg/ml); format: cell-based; conditions: 48 h, 0.002 µM
PBMC [2] = assay: Induction of IFNgamma1 production in human PBMC at 2000 pM after 2 days in presence of 1 uM HDAC inhibitor TPB by ELISA (reference value: 27 pg/ml); format: cell-based; conditions: 48 h, 0.002 µM
[3] = tested on: Human immunodeficiency virus 1; assay: Synergistic reactivation of latent HIV1 infected in human U1 cells/uninfected U937 cell mixture assessed as increase in p24 production at 26 pM supplemented with fresh medium containing compound every 3 days for 18 days and subsequent dosing at 129 pM at day 18 post dose measured on day 21 in presence of HDAC inhibitor TPyB by ELISA; format: functional, organism-based
In short: (§1)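 U1 and U937 cells mixed 1:4 (1x10^5 cells/ml) with LRA(s) (GM 26 pM, TPyB 0.57 µM) or DMSO, plus T20 1 µg/ml, for 18 days. p24 in supernatant read by ELISA every 3 days, after which medium with compound was renewed and cells reset to 1x10^5/ml. At day 18, part of the cells got GM 129 pM for 72 h and were read on day 21.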

[4] = tested on: Human immunodeficiency virus 1; assay: Reactivation of latent HIV1 infected in human U1 cells/uninfected U937 cell mixture assessed as reduction in proviral DNA level at 26 pM supplemented with fresh medium containing compound every 3 days for 18 days measured post last dose by PCR analysis; format: functional, organism-based
In short: (§2)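 Cells from the 18-day U1/U937 (1:4) co-culture with LRA(s) or DMSO plus T20 were tested for proviral DNA by PCR of HIV-1 pol (200 bp, 30 cycles), with B2M (779 bp, 25 cycles) as internal control. Products run on 2% agarose and quantified by densitometry; values are ratios of treated to DMSO.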

PBMC [5] = assay: Induction of IFNgamma1 production in human PBMC at 20 pM after 2 days in presence of 3 uM HDAC inhibitor TPB by ELISA (reference value: 26 pg/ml); format: cell-based; conditions: 48 h
[6] = tested on: Human immunodeficiency virus 1; assay: Synergistic reactivation of latent HIV1 infected in human U1 cells assessed as increase in p24 production after 48 hrs in presenc of HDAC inhibitor TPB by ELISA relative to vorinostat; format: functional
[7] = tested on: Human immunodeficiency virus 1; assay: Synergistic reactivation of latent HIV1 infected in human PBMC assessed as reduction in HIV1 DNA at 20 pM after 6 days in presence of HDAC inhibitor TPB by SYBR green dye based RT-PCR analysis relative to control; format: functional
[8] = tested on: Human immunodeficiency virus 1; assay: Reactivation of latent HIV1 infected in human U1 cells assessed as increase in p24 production after 48 hrs by ELISA; format: functional, organism-based; conditions: Human immunodeficiency virus 1, U1, 48 h; read-out: EC50
[9] = tested on: Human immunodeficiency virus 1; assay: Reactivation of latent HIV1 infected in human U1 cells/uninfected U937 cell mixture assessed as increase in p24 production at 26 pM supplemented with fresh medium containing compound every 3 days for 18 days and subsequent dosing at 129 pM at day 18 post dose measured on day 21 by ELISA; format: functional, organism-based; in short: as §1
[10] = tested on: Human immunodeficiency virus 1; assay: Reactivation of latent HIV1 infected in human U1 cells/uninfected U937 cell mixture assessed as p24 level at 26 pM supplemented with fresh medium containing compound every 3 days for 18 days measured at day 18 post dose by ELISA; format: functional; in short: as §1
[11] = tested on: Human immunodeficiency virus 1; assay: Synergistic reactivation of latent HIV1 infected in human U1 cells/uninfected U937 cell mixture assessed as p24 level at 26 pM supplemented with fresh medium containing compound every 3 days for 18 days measured at day 6 post dose in presence of HDAC inhibitor TPyB by ELISA; format: functional; in short: as §1
PBMC [12] = assay: Induction of IFNgamma1 production in human PBMC at 20 pM after 2 days in presence of 1 uM HDAC inhibitor TPB by ELISA (reference value: 27 pg/ml); format: cell-based; conditions: 48 h
PBMC [13] = assay: Induction of T-cell activation in human PBMC assessed as increase in CD69 expression at 3 nM measured after 1 day in presence of HDAC inhibitor vorinostat by flow cytometric method; format: cell-based; conditions: 24 h, 0.003 µM
PBMC [14] = assay: Induction of T-cell activation in human PBMC assessed as increase in CD69 expression at 3 nM measured after 1 day in presence of HDAC inhibitor TPyB by flow cytometric method; format: cell-based; conditions: 24 h, 0.003 µM
[15] = tested on: Human immunodeficiency virus 1; assay: Synergistic reactivation of latent HIV1 infected in human U1 cells assessed as increase in p24 production after 48 hrs in presence of HDAC inhibitor TPB by ELISA; format: functional, organism-based; conditions: Human immunodeficiency virus 1, U1, 48 h
[16] = tested on: Human immunodeficiency virus 1; assay: Ratio of EC50 for reactivation of latent HIV1 infected in human U1 cells to EC50 for synergistic reactivation of latent HIV1 infected in human U1 cells in presence of HDAC inhibitor TPB; format: functional
PBMC [17] = assay: Induction of IFNgamma1 production in human PBMC at 20 pM after 2 days by ELISA (reference value: 29 pg/ml); format: cell-based; conditions: 48 h
[18] = Cytotoxicity against human U937 cells assessed as reduction in cell viability after 48 hrs by CellTiter-Glo luminescent cell viability assay; format: cell-based, U-937
In short: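 U937 cells (HIV-1-negative parental line of U1) at 2x10^5 cells/ml exposed to a range of concentrations for 48 h at 37 °C. Viability read by CellTiter-Glo luminescence. CC50 ± SD derived from 3 independent experiments.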

[19] = tested on: Human immunodeficiency virus 1; assay: Synergistic reactivation of latent HIV1 infected in human PBMC assessed as reduction in frequency of HIV1 latently infected CD4+ cells at 20 pM preincubated for 6 days followed by PHA-stimulation measured after 48 hrs in presence of HDAC inhibitor TPB by ELISA; format: functional
[20] = Cytotoxicity against human Jurkat cells assessed as reduction in cell viability after 72 hrs by CellTiter-Glo luminescent cell viability assay; format: cell-based
PBMC [21] = assay: Induction of IFNgamma1 production in human PBMC at 2000 pM after 2 days in presence of 3 uM HDAC inhibitor TPB by ELISA (reference value: 26 pg/ml); format: cell-based; conditions: 48 h, 0.002 µM
[22] = Selectivity index, ratio of CC50 for human U937 cells to EC50 for reactivation of latent HIV1 infected in human U1 cells; conditions: U937 cells (CC50) and latent HIV-1 infected U1 cells (EC50)
[23] = tested on: Human immunodeficiency virus 1; assay: Reactivation of latent HIV1 infected in human U1 cells assessed as increase in p24 production after 48 hrs by ELISA relative to vorinostat; format: functional
In short: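 U1 cells at 2x10^5 cells/ml incubated with a range of concentrations at 37 °C for 48 h. Supernatant p24 measured by HIV p24 ELISA. EC50 ± SD derived from 3 independent experiments.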

[24] = Cytotoxicity against human J-Lat (A2) cells assessed as effect on cell viability at 80 pM after 72 hrs by flow cytometric analysis; format: cell-based
In short: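 J-Lat (A2) cells, 1x10^6 cells/well, exposed to LRA(s) at 37 °C for 72 h; percent viable cells read by flow cytometry, two independent experiments.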

[25] = tested on: Human immunodeficiency virus 1; assay: Reactivation of latent HIV1 infected in human U1 cells/uninfected U937 cell mixture assessed as increase in p24 production at 26 pM supplemented with fresh medium containing compound every 3 days for 18 days measured at day 9 post dose by ELISA; format: functional, organism-based; in short: as §1
[26] = tested on: Human immunodeficiency virus 1; assay: Reactivation of latent HIV1 infected in human J-Lat A2 cells assessed as increase in GFP positive cells at 80 pM after 72 hrs by flow cytometric analysis relative to control; format: functional
In short: (§3)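 J-Lat (A2) cells express GFP on latent HIV-1 activation; 1x10^6 cells/well incubated with LRA(s), alone or in pairs (HDAC inhibitor TPB 0.3 µM or TPyB 1.0 µM), at 37 °C for 72 h; GFP+ cell frequency by flow cytometry; two independent experiments, one-tailed t-test.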

[27] = tested on: Human immunodeficiency virus 1; assay: Synergistic reactivation of latent HIV1 infected in human U1 cells/uninfected U937 cell mixture assessed as increase in p24 production at 26 pM supplemented with fresh medium containing compound every 3 days for 18 days measured at day 6 post dose in presence of HDAC inhibitor TPyB by ELISA; format: functional, organism-based; in short: as §1
[28] = tested on: Human immunodeficiency virus 1; assay: Synergistic reactivation of latent HIV1 infected in human J-Lat A2 cells assessed as increase in GFP positive cells after 72 hrs in presence of HDAC inhibitor TPB by flow cytometric analysis relative to control; format: functional; in short: as §3
[29] = tested on: Human immunodeficiency virus 1; assay: Synergistic reactivation of latent HIV1 infected in human U1 cells/uninfected U937 cell mixture assessed as reduction in proviral DNA level at 26 pM supplemented with fresh medium containing compound every 3 days for 18 days measured post last dose in presence of HDAC inhibitor TPyB by PCR analysis relative to control; format: functional; in short: as §2
PBMC [30] = assay: Induction of IFNgamma1 production in human PBMC at 2000 pM after 2 days by ELISA (reference value: 29 pg/ml); format: cell-based; conditions: 48 h, 0.002 µM
PBMC [31] = assay: Induction of IFNgamma1 production in human PBMC at 20 pM after 2 days in presence of 0.3 uM HDAC inhibitor SAHA by ELISA (reference value: 25 pg/ml); format: cell-based; conditions: 48 h

In the case of `C=C(C)[C@@]12C[C@@H](COC(=O)c3ccccc3)[C@@]34OC5(O[C@@H]1[C@@H]3[C@@H]1O[C@]1(CO)[C@@H](O)[C@@]1(O)[C@H]4[C@H]([C@H](C)[C@@H]1OC(=O)c1ccccc1)[C@H](C)CCCCCC[C@H]5O)O2` [GNIDIMACRIN], the Activity (PBMC [1]) was 39 pg/mL, the Activity (PBMC [2]) was 47 pg/mL and the Activity [3] was “inactive”. The Activity [4] was “Active”, the Activity (PBMC [5]) was 32 pg/mL and the “fold change (FC)” value [6] was 13.8. For the same compound, the “fold change (FC)” value [7] was 1.8, the pEC50 [8] was 10.74 and the Activity [9] was “inactive”. The Activity [10] was 49 pg/mL, the Activity [11] was 12 pg/mL and the Activity (PBMC [12]) was 34 pg/mL. For the same compound, the Activity (PBMC [13]) was “Toxic”, the Activity (PBMC [14]) was “Toxic” and the pEC50 [15] was 11.25. For the same compound, the “Ratio EC50” value [16] was greater than 3, the Activity (PBMC [17]) was 35 pg/mL and the CC50 at 48 h [18] was 4200 to 4800 nM. For the same compound, the “fold change (FC)” value [19] was greater than 3, the CC50 at 72 h [20] was 5300 nM and the Activity (PBMC [21]) was 42 pg/mL. The selectivity ratio [22] was 260000 to 750000, the “fold change (FC)” value [23] was 12.3 and the Activity [24] was “Non-Toxic”. The Activity [25] was “Active”, the Activity [26] was greater than 5% and the Activity [27] was “Active”. The Activity [28] was 21%, the “fold change (FC)” value [29] was 10 and the Activity (PBMC [30]) was 164 pg/mL. It also gave an Activity (PBMC [31]) of 30 pg/mL.
